Screens from PubChem BioAssay.
Sampled rows, rich in hits. Any-hit rate of the full collection: about 2.9%.
Apaf-1 inh: human Apaf-1 inhibition. hit rate 0.71% among 330,000. inhibition, % at 20 µM. O14727. reconstituted apoptosome caspase-3 activity, DEVD-Rh110 fluorescence; active = inhibition of at least 40% at 20 µM;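 note: plate controls were DMSO wells for no effect and DEVD-CHO caspase inhibitor wells for full effect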
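System: Apoptosome proteins | Medium: Hepes pH 7.5 with detergent and BSA | Also added: Cytochrome c trigger plus (Z-DEVD)2-Rh110 caspase-3 substrate | Incubation: 30 min compound preincubation, 50 min activation, room temperature | Detection: Rhodamine 110 fluorescence at Ex 480/Em 540 nm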
SENP8 block-1: inhibitors of human SENP8 protease. hit rate 0.64% among 360,000. recombinant SENP8, Nedd8 substrate fluorescence. inhibition, % at 20 µM. Q96LD8; in the data active = inhibition mostly above about 40%, no sharp cut-off; inactive = mostly below about 27%
SENP7 block: inhibitors of human SENP7 protease. recombinant SENP7, Z-RLRGG-aminoluciferin luminescence, 40 min. inhibition, % at 5 µM. hit rate 1.5% among 330,000. AID 434973;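 active = inhibition above about 50% at the single test dose, limit read from the data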;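 note: plate controls were DMSO with enzyme for no effect and no enzyme buffer wells for full effect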
Target sequence (Q9BQF6 706-1050 limits assumed): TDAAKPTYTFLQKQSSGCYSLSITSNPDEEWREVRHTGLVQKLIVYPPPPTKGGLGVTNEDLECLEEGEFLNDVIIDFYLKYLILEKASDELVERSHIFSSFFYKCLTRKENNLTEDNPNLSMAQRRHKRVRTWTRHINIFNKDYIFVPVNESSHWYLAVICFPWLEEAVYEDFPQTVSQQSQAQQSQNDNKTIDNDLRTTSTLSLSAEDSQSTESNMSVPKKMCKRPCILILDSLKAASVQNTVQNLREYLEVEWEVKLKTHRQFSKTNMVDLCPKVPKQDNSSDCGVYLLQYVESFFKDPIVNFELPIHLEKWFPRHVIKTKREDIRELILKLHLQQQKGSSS
SENP6 inh: inhibitors of human SENP6 protease. inhibition, % at 10 µM. Recombinant SENP6 catalytic domain, aminoluciferin luminescence. AID 2599. hit rate 1.8% among 330,000. Q9GZR1;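 active = inhibition above about 50% at the single tested dose, limit read from the data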;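 note: plate controls were DMSO wells with enzyme for no effect and DMSO wells lacking enzyme for full effect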
SENP8 block-2: SENP8 protease inhibition; inhibition, % at 10 µM; Q96LD8; hit rate 1.2% among 330,000; AID 2540; purified SENP8, Z-RLRGG-aminoluciferin cleavage, luminescence; in the data active = inhibition above about 50%
SENP1 FRET inh: blocks the human SENP1 SUMO protease catalytic domain; inhibition, % at 10 µM; recombinant SENP1 catalytic domain, CyPet-SUMO1-YPet FRET cleavage; hit rate 0.21% among 360,000;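 active = inhibition at least 30% at 10 µM, raw YFP signal under a set limit, fluorescence ratio 0.5 to 1.5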;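 note: 0% = enzyme with DMSO and 100% = no enzyme wells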
Target sequence (Q9P0U3 419-644 limits assumed): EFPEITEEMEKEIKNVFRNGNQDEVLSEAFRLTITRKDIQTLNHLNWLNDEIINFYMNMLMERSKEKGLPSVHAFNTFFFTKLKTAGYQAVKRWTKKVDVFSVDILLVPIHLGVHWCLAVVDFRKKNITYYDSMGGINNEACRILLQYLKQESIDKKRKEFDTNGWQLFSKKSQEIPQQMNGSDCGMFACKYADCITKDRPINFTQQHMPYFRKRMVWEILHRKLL
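System: Recombinant human SENP1 catalytic domain, His6-tagged | Incubation: Enzyme reaction for 50 min at room temperature, dark | Medium: Tris pH 8 with BME, BSA, NP40 and catalase | Also added: 25 nM SUMO1 FRET substrate | Compound: 10 µM single point, 0.5% DMSO | Measured by: FRET fluorescence in CFP and YFP emission channels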
SENP8 confirm: confirmation of human SENP8 protease inhibitors; shares compounds with SENP7 block; Recombinant SENP8, Z-RLRGG-aminoluciferin luminescence, 60 min; inhibition, % at 12.5 µM; hit rate 40% among 6,200;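 active = mean inhibition across replicates above about 50%, limit read from the data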
SENP6 confirm: confirmation of human SENP6 protease inhibitors | shares compounds with SENP7 block | recombinant SENP6, Z-RLRGG-aminoluciferin luminescence | inhibition, % at 12.5 µM | hit rate 58% among 6,200
SENP7 confirm: confirmation of human SENP7 protease inhibitors. AID 488917. inhibition, % at 12.5 µM. recombinant SENP7, Z-RLRGG-aminoluciferin luminescence, 40 min. hit rate 69% among 6,200. shares compounds with SENP7 block
Casp3 select: selectivity test for SENP inhibitors: human caspase-3 inhibition | shares compounds with SENP7 block | purified caspase-3, Z-DEVD-aminoluciferin luminescence, 60 min | inhibition, % at 12.5 µM | hit rate 60% among 6,200 | AID 488918;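 active = mean inhibition above about 50%, limit read from the data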;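 note: plate controls were enzyme with DMSO for no effect and wells without caspase-3 for full effect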
SENP luc ctr: interferes with luciferase luminescence in SENP counter-screen; shares compounds with SENP7 block; Pre-incubated SENP8/Z-RLRGG-aminoluciferin, luciferase luminescence interference; inhibition, % at 12.5 µM; hit rate 39% among 6,200; AID 488919;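 active = mean inhibition above about 50% when retested at one dose, limit read from the data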;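 note: plate controls were DMSO wells with completed reaction for no effect and substrate without enzyme for full effect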
Active calls of the source: *; i = inactive; x = not tested or not shown.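 Rule for the calls, unless noted: active = mean inhibition above about 50% in the one-dose retest (limit read from the data); inactive = the rest.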

SMILES	Apaf-1 inh	SENP8 block-1	SENP7 block	SENP6 inh	SENP8 block-2	SENP1 FRET inh	SENP8 confirm	SENP6 confirm	SENP7 confirm	Casp3 select	SENP luc ctr
COc1cccc(NC(=O)c2nnn(CCc3ccccc3)c2N)c1	8	2	76*	72*	64*	1	76*	75*	93*	75*	62*
O=C1C(N2CCOCC2)=Cc2cccc3cccc1c23	x	-7	x	x	x	5	x	x	x	x	x
COC(=O)Nc1nnc(-c2ccc(OC)cc2)s1	-22	-329	75*	68*	49	-2	50*	55*	85*	85*	52*
COc1cccc2sc(Nc3nnc(-c4ccc(F)cc4)o3)nc12	21	-411	43	75*	44	-51	31	42	86*	66*	6
Cn1c(SCc2ccccc2F)nc2cccnc21	2	10	48	60*	25	3	54*	51*	81*	64*	57*
CCCn1c(=S)[nH]c2cc(C(=O)N3CCN(C4CCCCC4)CC3)ccc2c1=O	9	14	-1	7	2	-1	x	x	x	x	x
O=C(NC(=S)Nc1ccc(S(=O)(=O)Nc2nccs2)cc1)c1cccc(F)c1	2	9	6	63*	40	2	13	8	8	3	0
Clc1ccc(-c2nc(-c3cnccn3)no2)cc1	-15	16	98*	96*	90*	3	90*	93*	101*	97*	56*
CCOc1ccc(OCC(=O)Nc2nccs2)cc1	12	18	98*	97*	95*	-2	97*	97*	102*	98*	88*
O=[N+]([O-])c1ccc(N2CCN(S(=O)(=O)c3ccc(Cl)cc3)CC2)cc1NCc1cccnc1	28	39	11	0	6	-1	x	x	x	x	x
N/C(=N\N=C\c1ccc2c(c1)OCO2)c1nonc1N	6	16	98*	95*	95*	-1	95*	96*	101*	96*	64*
CCOC(=O)c1c(C)oc2ccc(NS(=O)(=O)c3cccs3)cc12	-6	6	77*	-11	8	0	-10	-2	-1	0	-5
CN=c1sc(C(=O)Nc2cccc(Cl)c2)cc(=O)n1C	12	16	2	-21	-13	1	x	x	x	x	x
C(=Nn1cnnc1)c1ccc2c(c1)CCC2	x	5	x	x	x	4	x	x	x	x	x
CCOc1cccc(/C=N/NC(=S)Nc2ccccc2[N+](=O)[O-])c1O	5	23	79*	31	47	-2	28	55*	37	26	7
CN(Cc1ccc(Cl)cc1)C(c1cc2ccccc2o1)c1nnnn1C(C)(C)C (stereo unspecified)	x	14	x	x	x	3	x	x	x	x	x
Cc1cccc(NC(=O)CSCC(=O)OCc2ccccn2)c1	3	13	-5	-7	5	0	x	x	x	x	x
CC1(C)Cc2c(cnn2-c2cccc(F)c2)C(NC(=O)CN2CCCC2=O)C1 (stereo unspecified)	-6	-1	19	3	-3	1	x	x	x	x	x
O=C(OCC#CCSc1nnc(-c2cccc3ccccc23)o1)c1cccc2[nH]ccc12	-1	i	3	-24	-4	0	x	x	x	x	x
COc1ccc(CN(C)c2ccc(S(=O)(=O)N3CCN(C)CC3)cc2[N+](=O)[O-])cc1OC	6	23	-1	-12	-7	1	x	x	x	x	x
CC1(C)CC(=O)c2sc(NC(=O)c3cccs3)nc2C1	-1	-57	66*	80*	52*	0	63*	64*	88*	87*	44
CN(C)CCCN(C(=O)c1ccc(S(=O)(=O)N2CCOCC2)cc1)c1nc2cc3c(cc2s1)OCO3	3	14	-7	-11	-1	1	x	x	x	x	x
CN(C)c1ccc(-c2ccnc3c2CC(C)(C(=O)NCC2CCOCC2)O3)cc1 (stereo unspecified)	x	i	x	x	x	2	x	x	x	x	x
Cc1nonc1C(=O)N/N=C/c1ccc(O)cc1O	1	-26	100*	97*	-7	-41	98*	98*	102*	98*	97*
O=C(Nc1cccc(C(F)(F)F)c1)C1Cc2c(-c3ccccc3)ccnc2O1 (stereo unspecified)	x	8	x	x	x	-1	x	x	x	x	x
SMILES	Apaf-1 inh	SENP8 block-1	SENP7 block	SENP6 inh	SENP8 block-2	SENP1 FRET inh	SENP8 confirm	SENP6 confirm	SENP7 confirm	Casp3 select	SENP luc ctr
OC1(C#CCCN2CCCCC2)c2ccccc2-c2ccccc21	1	13	0	2	9	1	x	x	x	x	x
[O-]/C(=C(\C(=S)Nc1cccc2ccccc12)[n+]1ccccc1)c1cccs1	30	-362	23	56*	12	-73	7	12	-6	4	-2
Cc1cc(C(=O)NCc2ccc(F)cc2)c2ccccc2n1	5	-50	6	-30	5	0	x	x	x	x	x
COc1ccccc1NC(=O)/C=C/c1ccc2c(c1)OCO2	-5	2	68*	73*	65*	1	78*	75*	93*	73*	36
Cc1occc1C(=O)N/N=C/C(Br)=C/c1ccccc1	20	5	89*	92*	84*	2	66*	92*	99*	88*	25
C/C(=N\OC(=O)Nc1ccccc1)c1ccc(C)cc1	-17	28	73*	67*	70*	1	82*	83*	96*	79*	78*
C#CCOCCOCCOCCNc1nc(N2CCN(C(=O)Cn3cc(CCO)nn3)CC2)nc(N2CCN(C(=O)[C@H](Cc3ccc(O)cc3)n3cc(CCO)nn3)CC2)n1	x	6	x	x	x	2	x	x	x	x	x
Cc1cc(C(=O)Nc2ccon2)c(C)o1	-9	1	-9	-39	-10	-7	x	x	x	x	x
CCOC(=O)C1=C(C)N(C2CCCCC2)C(=O)C1	1	22	-2	-13	7	1	x	x	x	x	x
CC1=NN(C(N)=S)C(=O)C1N=Nc1ccc(F)cc1 (stereo unspecified)	-8	18	80*	88*	79*	3	32	38	40	54*	5
O=C(NNc1cc(N2CCOCC2)nc(N2CCOCC2)n1)c1ccc(Cl)c(Cl)c1	40	5	14	49	10	-65	x	x	x	x	x
